About 300 (0.091%) of roughly 330,000 compounds were called active.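 The calls were made as follows: active = percent activation above the screen-wide mean plus 3 SD (cut at about 25% in these data); inactive = the rest.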 Shown is part of a subset that was picked to be rich in actives.
Each compound was assayed against Caspase-7 (Homo sapiens) (UniProt P55210) (assay: procaspase-7 activators, primary screen, counter-screen for procaspase-3 activator project, biochemical, absorbance, HTS, human (AID 463210)). Settings: recombinant procaspase-7, Ac-DEVD-pNA absorbance 405 nm; at 8.5 µM; active compounds read high; D23A/D198A/D206A triple mutant, cannot self-cleave; scale: DMSO 0, 5 µM enzyme 100.
Procedure, shortened: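 System: Uncleavable procaspase-7 mutant enzyme; Amount: 2 µM procaspase-7 mutant as dispensed; Schedule: 1 h compound preincubation, 2 h substrate cleavage, 25 °C; Measured by: 405 nm absorbance of p-nitroaniline; Evaluation: percent activation from buffer-corrected 0–120 min absorbance change; Control set: low DMSO alone, high DMSO plus 5 µM PC-7.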

Caspase-7 (Homo sapiens), sequence (P55210 whole entry D23A/D198A/D206A): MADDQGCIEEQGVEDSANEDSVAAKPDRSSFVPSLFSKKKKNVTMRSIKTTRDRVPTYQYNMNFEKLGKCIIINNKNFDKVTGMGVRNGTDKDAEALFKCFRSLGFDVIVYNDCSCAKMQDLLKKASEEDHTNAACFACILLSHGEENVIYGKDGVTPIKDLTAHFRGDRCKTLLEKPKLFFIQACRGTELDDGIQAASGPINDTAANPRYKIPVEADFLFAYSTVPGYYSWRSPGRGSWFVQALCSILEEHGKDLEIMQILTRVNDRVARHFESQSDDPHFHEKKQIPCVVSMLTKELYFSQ

| SMILES | activation |
| --- | --- |
| CC(=O)c1ccc(OC(=O)N2CCOCC2)cc1 | -1.27% (inactive) |
| NC(=O)C1CCN(Cc2nc3c(Br)cc(Br)cc3c(=O)[nH]2)CC1 | -6.52% (inactive) |
| Cn1nc(C(F)(F)F)c(-c2ccc(F)cc2)c1NC(=O)CSCC(=O)O | 3.17% (inactive) |
| COc1cccc(CNC(=O)CN(C)S(=O)(=O)c2ccc3c(c2)c(=O)n(C)c(=O)n3C)c1 | 3.47% (inactive) |
| COc1ccccc1N=Cc1c(O)c2ccccc2oc1=O | 50.8% (active) |
| O=C(COc1cccc2c1CCNC2=O)NC1CCCCC1 | -3.37% (inactive) |
| COC(=O)c1ccc(NS(=O)(=O)c2cc3c4c(c2)C(C)C(=O)N4CCC3)cc1 (stereo not given) | 8.38% (inactive) |
| Cc1cccc(N2CC(C)Cn3c2nc2c3c(=O)n(CC(=O)OCc3ccccc3)c(=O)n2C)c1 (stereo not given) | 1.17% (inactive) |
| COc1ccc(Nc2ncnc3sc(C)cc23)cc1 | 4.02% (inactive) |
| CCCCCc1nnc(NC(=O)c2ccc(=O)n(C)n2)s1 | 9.59% (inactive) |
| CCc1c(C)c2ccc(OC3CCCCC3=O)cc2oc1=O (stereo not given) | 4.02% (inactive) |
| C=CCN(c1ccccc1C(=O)NCC(=O)OCC)S(=O)(=O)c1ccc(C)cc1 | 4.75% (inactive) |
| CCn1c(O)c2ccc(C(=O)N=NC(=O)c3cccnc3)cc2c1O | -2.1% (inactive) |
| Cc1cc(C)c(C)c(S(=O)(=O)N2CCN(C(=O)c3ccc4c(=O)n5c(nc4c3)CCC5)CC2)c1C | 0.83% (inactive) |
| O=C(O)CCN(Cc1ccccc1)S(=O)(=O)c1c(Cl)cccc1Cl | 3.54% (inactive) |
| COc1ccccc1N1CCN(c2nc(C)cc(=O)[nH]2)CC1 | 14.3% (inactive) |
| Cn1c(C(=O)O)ccc1S(=O)(=O)N(Cc1ccccc1)Cc1ccccc1 | -2.76% (inactive) |
| NS(=O)(=O)c1ccc(CCNC(=O)COC(=O)COc2cccc(C(F)(F)F)c2)cc1 | -7.58% (inactive) |
| COc1ccc(CNC(=O)COC(=O)CCS(=O)(=O)c2ccc(C)cc2)cc1OC | 6.34% (inactive) |
| COc1ccc(C2(C)ON(c3ccccc3C(F)(F)F)C2=O)cc1 (stereo not given) | 2.15% (inactive) |
| COc1ccc(CCNC2=C(Cl)C(=O)N(Cc3ccccc3)C2=O)cc1OC | -9.7% (inactive) |
| Cn1cnnc1Sc1ccc(S(C)(=O)=O)cc1[N+](=O)[O-] | 6.34% (inactive) |
| COc1cccc2cc(C(C)N(CCCN3CCOCC3)C(=O)Nc3ccc(Cl)cc3)oc12 (stereo not given) | 3.94% (inactive) |

| SMILES | activation |
| --- | --- |
| CCCNC(=S)N1CCCC(c2nc3ccccc3[nH]2)C1 (stereo not given) | 6.91% (inactive) |
| CCCCNS(=O)(=O)c1ccc2nc(SCC(=O)Nc3cc(C)cc(C)c3)[nH]c2c1 | 7.82% (inactive) |
| Cc1ccc(-c2csc(N3CCN(c4cc5c(cc4Cl)nc(-c4ccncc4)n5CCOCCO)CC3)n2)cc1 | 1.55% (inactive) |
| O=C1OCCN1C(=O)[C@H]1[C@H](c2ccc(Cl)cc2)C(c2cccc(Cl)c2)=NN1c1ccc(Br)cc1 | 10.5% (inactive) |
| COc1ccc(Nc2ncc(C(=O)N3CCN(c4ccccc4OC)CC3)c3ccccc23)cc1 | 49.2% (active) |
| CNS(=O)(=O)c1cccc(C(=O)NC2CCCc3ccccc32)c1 (stereo not given) | 38.5% (active) |
| CC(=O)Oc1ccc2c(C)c(CC(C)O)c(=O)oc2c1 (stereo not given) | 29.6% (active) |
| Nc1cccc2c1C(=O)N(Cc1nnc(-c3ccccc3Br)o1)C2=O | 64.5% (active) |
| COc1ccc(CCNC(=O)CN2C(=O)COc3ccc(S(=O)(=O)N4CCCC4)cc32)cc1OC | -1.51% (inactive) |
| COc1ccc(C(=O)N2CCCCC2C(=O)Nc2ccc(-n3nc(C)cc3C)cc2)o1 (stereo not given) | 0.38% (inactive) |
| CC(C(=O)N1CCN(c2ccccc2F)CC1)c1ccc([N+](=O)[O-])cc1 (stereo not given) | -5.29% (inactive) |
| COc1ccc2c(c1)C(NS(=O)(=O)OCC(Cl)(Cl)Cl)CCC2 (stereo not given) | -4.56% (inactive) |
| Cc1[nH]n(C(N)=S)c(=O)c1N=Nc1ccc(Cl)cc1Cl | -4.08% (inactive) |
| COc1ccc(Nc2ncnc3ccc(Br)cc23)c(OC)c1 | -0.33% (inactive) |
| O=C1OCCN1C(=O)[C@H]1[C@H](c2ccccc2)C(c2ccc(F)cc2)=NN1c1ccccc1 | -10.3% (inactive) |
| CC(=O)N[C@@H](C)C(=O)N1CCC(n2nccc2NC(=O)CCCc2ccccc2)CC1 | 8.17% (inactive) |
| CCCc1c(C(=O)N/N=C(\C)CCc2ccc(OC)cc2)nnn1-c1nonc1N | 2.5% (inactive) |
| Cc1ncn2cc(-c3ccc(Cl)cc3Cl)[nH]c(=O)c12 | 10.9% (inactive) |
| CCn1c2ccccc2c2cc(NC(=O)C/C(C)=N/NC(=O)c3ccccc3N)ccc21 | -4.21% (inactive) |
| Cn1cnnc1SCc1nnc(-c2ccccc2Br)o1 | 2.67% (inactive) |
| CSCCC(NS(=O)(=O)c1ccc(C)cc1)C(=O)N1CCCC1 (stereo not given) | 0.13% (inactive) |
| COc1ccc(N2CCN(C(=O)Cn3cnc4sc(C)c(S(=O)(=O)N5CCOCC5)c4c3=O)CC2)cc1 | 7.13% (inactive) |
| COC(=O)c1cccnc1NC(=S)NC(C)C | 3.88% (inactive) |

| SMILES | activation |
| --- | --- |
| COc1ccccc1N1CCN(C(=O)c2cn(-c3ccccc3)nc2-c2cccnc2)CC1 | 6.33% (inactive) |
| C=CCN1CN(S(=O)(=O)c2ccc(OC)cc2)c2nc3ccccc3nc21 | 10.1% (inactive) |
| CCOC(=O)C1CCN(C(=O)COC(=O)C2CCN(S(=O)(=O)c3ccc4c(c3)OCCO4)CC2)CC1 | 2.16% (inactive) |
| COc1ccc(C2=NS(=O)(=O)N(C)C(C(=O)N(C)Cc3ccccc3)=C2)cc1 | 1.33% (inactive) |
| CON(C)S(=O)(=O)c1ccc2c(c1)NC(=O)C1CCCN21 (stereo not given) | -0.92% (inactive) |
| COc1ccc(CSc2nc(N3CCOCC3)c3c(c2C#N)CC(C)(C)OC3)cc1 | -0.56% (inactive) |
| CC(=O)Nc1ccc(NS(=O)(=O)c2cc(C)sc2C)cc1 | 4.24% (inactive) |
| COc1ccc2sc(-c3ccc(S(C)(=O)=O)cc3)c(-c3ccc(C(N)=O)cc3)c2c1 | -9.45% (inactive) |
| O=C(c1cccc(-n2cccc2)c1)N1CCN(S(=O)(=O)c2ccc(F)cc2)CC1 | 3.36% (inactive) |
| CC1(C)Cc2c(sc(NC(=O)C(=O)NCC3CCCO3)c2C(=O)O)CO1 (stereo not given) | 1.97% (inactive) |
| O=c1cc(CN2CCN(S(=O)(=O)/C=C/c3ccccc3)CC2)c2ccc(O)cc2o1 | 17.5% (inactive) |
| CCOc1ccc2c(c1)c(=O)c(S(=O)(=O)c1ccc(C)cc1)cn2CC | -6.47% (inactive) |
| COc1cc(OC)cc(C(=O)NC2CCN(C(=O)N3c4ccccc4Sc4ccccc43)CC2)c1 | 2.43% (inactive) |
| O=C(C[n+]1cc(-c2ccc(Cl)c(Cl)c2)n2c1CCC2)c1cccs1 | 5.63% (inactive) |
| CCOC(=O)/C=C/c1ccc(C(F)(F)F)cc1S(=O)(=O)NC(C)(C)C | 2.37% (inactive) |
| CCOC(=O)C1(CCOc2ccccc2)CCN(Cc2cc(OC)cc(OC)c2)CC1 | -7.5% (inactive) |
| O=C(Cc1ccccc1F)NC1CCSc2ccccc21 (stereo not given) | -1.51% (inactive) |
| CCc1nnc(NC(=O)[C@@H](NC(=O)c2cccc(C)c2)C(C)C)s1 | -9.68% (inactive) |
| CC(C)C(c1nnnn1C(C)(C)C)N1CCN(Cc2cccnc2)CC1 (stereo not given) | -6.66% (inactive) |
| COc1ccc(N2CCN(S(=O)(=O)c3cc4c5c(c3)C(C)C(=O)N5CCC4)CC2)cc1 (stereo not given) | 4.7% (inactive) |
| OCCC1CN(Cc2cccn2-c2nccs2)CCN1CCc1ccccc1 (stereo not given) | 3.58% (inactive) |
| CC(NC(=O)COc1ccc(-c2ccccc2)cc1)C1CCCO1 (stereo not given) | -7.63% (inactive) |
| O=[N+]([O-])c1cc(Cl)cc(/C=N/NC(=S)Nc2cc(S(=O)(=O)N3CCOCC3)ccc2Cl)c1O | -6.79% (inactive) |

| SMILES | activation |
| --- | --- |
| Nc1c(-c2cccc(Cl)c2)cnn1-c1cccc([N+](=O)[O-])c1 | -13% (inactive) |
| CCCn1c(C)cc(/C=C(\C#N)C(=O)OCC(=O)N(C)c2c(N)n(Cc3ccccc3)c(=O)[nH]c2=O)c1C | -1.74% (inactive) |
| S=C(Nc1ccc(Br)cc1)NC1CCN(Cc2ccccc2)CC1 | -4.11% (inactive) |
| O=C(NCCN1CCOC1=O)C1CCC(=O)N(CCc2ccc(Cl)cc2)C1 (stereo not given) | -3.88% (inactive) |
| Fc1ccc(N2N=C(c3cccs3)CC2c2ccco2)c(F)c1 (stereo not given) | 51% (active) |
| Cc1c(C(=O)N(Cc2ccccc2)Cc2cccnc2)cnn1-c1ccc(F)cc1 | 3.32% (inactive) |
| COc1ccccc1N=C(C)C1=C(O)COC1=O | 0.79% (inactive) |
| COc1ccc(CN(C(=O)CSc2nnc(-c3ccc(OC)c(OC)c3)o2)c2ccc(F)cc2)cc1 | -3.3% (inactive) |
| COC(=O)c1ccc(N2CCOCC2)c(NC(=O)c2ccc(Br)o2)c1 | 1.06% (inactive) |
| CN1CCN(c2ccccc2NC(=O)COc2ccc(C3CCCCC3)cc2)CC1 | 6.3% (inactive) |
| COc1ccc(/C=N/Nc2nc3ccccc3c(=O)[nH]2)cc1 | 28.9% (active) |
| CC(C)(C)c1ccc(/C=C2\Oc3c(ccc(O)c3CN3CCN(CCO)CC3)C2=O)cc1 | -5.14% (inactive) |
| COc1ccc(C(O)(C2CCCCC2)C(CN2CCCC2)c2ccccc2)cc1 (stereo not given) | 0.02% (inactive) |
| N#Cc1ccccc1CN1C(=O)S/C(=C/c2cccn2-c2cccc(C(=O)O)c2)C1=O | -18.8% (inactive) |
| CCOC(=O)CN1C(=O)C(=O)c2cc(C)ccc21 | 3.45% (inactive) |
| CC(C)C(=O)N1CCN(c2nc(-c3ccccc3)c3c(c2C#N)CC(C)(C)OC3)CC1 | 12.1% (inactive) |
| COc1ccc(/C=N/Nc2ccccc2C(=O)O)cc1 | -19.5% (inactive) |
| C/C(=N/NC(=O)CSc1ccccn1)c1ccc([N+](=O)[O-])cc1 | 1.61% (inactive) |
| O=C1OCCN1C(=O)[C@H]1[C@H](c2ccc(F)cc2)C(c2ccccc2)=NN1c1ccc(Br)cc1 | 28.9% (active) |
| Cc1cc(C)c(S(=O)(=O)NCC2CCC(C(=O)NCc3ccc4c(c3)OCO4)CC2)c(C)c1 (stereo not given) | 10.5% (inactive) |
| O=C(NC1CCCC1)C(NS(=O)(=O)c1ccc(Br)s1)c1ccccc1 (stereo not given) | -4.82% (inactive) |
